# KCNK3 block: human KCNK3 channel inhibitors, primary screen, CHO cells, FluxOR thallium flux, B-score; Potassium channel subfamily K member 3 (Homo sapiens), O14649; FluxOR fluorescence; active compounds read low; B-score at 10 µM; hit rate 0.84% among 340,000;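 active = B-score under library mean minus 4 SD, starting fluorescence ratio at most library mean plus 5 SD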;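 note: more negative B-score means stronger inhibition of thallium flux through KCNK3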
# KCNK9 inh: KCNK9 potassium channel inhibitors, primary screen, HEK293 cells, thallium flux. Potassium channel subfamily K member 9 (Homo sapiens), Q9NPC2. FluxOR thallium flux fluorescence; active compounds read low. B-score at 10 µM. hit rate 1.2% among 310,000. AID 488922, 2010;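 active = ratio B-score over 3 SD below the library mean, with starting fluorescence within 5 SD of its mean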;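 note: negative B-score means less thallium flux so channel inhibition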
# KCNQ1 block: inhibitors of human KCNQ1 channel, primary screen, cell-based, thallium flux, high-throughput; CHO-K1 KCNQ1, FluxOR thallium flux fluorescence; active compounds read high; B-score at 10 µM; hit rate 1.3% among 310,000; AID 2642, 2010;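 active = compounds whose thallium flux B-score, printed positive for inhibition, exceeds three library SD while starting fluorescence stays within three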;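 note: channel opened by potassium depolarization with thallium stimulus after 20 min compound exposure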
# Target sequence (P51787 whole entry, looked up): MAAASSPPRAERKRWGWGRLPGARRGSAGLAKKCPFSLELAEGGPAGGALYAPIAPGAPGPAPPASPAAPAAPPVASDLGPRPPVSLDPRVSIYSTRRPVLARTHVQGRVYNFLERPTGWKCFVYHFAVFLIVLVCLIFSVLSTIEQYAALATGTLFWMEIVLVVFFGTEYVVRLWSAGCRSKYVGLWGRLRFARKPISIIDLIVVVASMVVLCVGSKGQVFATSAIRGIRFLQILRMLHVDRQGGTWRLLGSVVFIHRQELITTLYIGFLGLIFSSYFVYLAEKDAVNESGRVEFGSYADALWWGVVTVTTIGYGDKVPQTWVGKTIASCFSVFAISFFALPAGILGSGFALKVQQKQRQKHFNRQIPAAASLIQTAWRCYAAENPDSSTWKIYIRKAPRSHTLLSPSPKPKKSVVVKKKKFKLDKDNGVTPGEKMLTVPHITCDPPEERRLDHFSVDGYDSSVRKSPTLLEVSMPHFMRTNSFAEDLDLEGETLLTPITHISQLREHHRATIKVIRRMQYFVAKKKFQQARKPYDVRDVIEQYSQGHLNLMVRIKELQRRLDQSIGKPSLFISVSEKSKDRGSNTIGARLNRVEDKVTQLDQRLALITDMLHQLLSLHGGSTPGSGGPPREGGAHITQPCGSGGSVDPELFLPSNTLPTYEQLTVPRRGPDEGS
# hERG protect: hERG rescue from dofetilide block, primary screen, cell-based, CHO-hERG, FluxOR thallium flux, dofetilide IC70. dofetilide IC70 present. activation (rescue from dofetilide block), less the hit threshold, % at 10 µM. hit rate 0.51% among 310,000. Voltage-gated inwardly rectifying potassium channel KCNH2 (Homo sapiens), Q12809;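 active = activation above the mean of controls blocked by dofetilide plus 5 SD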;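 note: thallium influx through hERG after potassium depolarization seen as dye fluorescence rise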
# KCNQ1 act: potentiators or activators of KCNQ1 channel, primary screen, cell-based, thallium flux, high-throughput | B-score at 10 µM | hit rate 0.35% among 310,000 | Potassium voltage-gated channel subfamily KQT member 1 (Homo sapiens), P51787 | AID 2648, 2010 | CHO-K1 KCNQ1, thallium flux FluxOR fluorescence; active compounds read high;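 active = fluorescence ratio B-score, a plate-corrected score, at least three library SD, with initial intensity B-score within 5 SD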
#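 Assay system: CHO-K1 cells stably expressing KCNQ1; Medium: assay buffer with matched DMSO; Also added: K+/Tl+ depolarizing stimulus; Dosing: single dose; Timing: dye 90 min, compound 20 min, room temperature; Measured by: kinetic FluxOR thallium fluorescence, 10-s 1-Hz baseline, 110-s post-stimulus read; Read-out: peak-minus-minimum fluorescence over initial fluorescence, negative-control normalized, B-scored.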
# KCC2 mod: KCC2 cotransporter modulators, thallium flux, primary screen, cell-based, HEK293 KCC2, FluoZin-2 fluorescence, MLSMR; Solute carrier family 12 member 5 (Homo sapiens), Q9H2X9; KCC2 cells, thallium flux FluoZin-2 fluorescence; B-score of Tl+ flux slope (higher = more flux/activation; lower = inhibition) at 10 µM; hit rate 2.2% among 190,000; AID 1456, 2008;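 active = thallium flux slope and its plate-corrected score both differing from the plate sample mean at a set confidence after two filtering rounds, in either direction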;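 note: slope of fluorescence scaled to starting intensity during 10 to 20 s after thallium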
# KCNK9 inh conf: KCNK9 potassium channel inhibitors, confirmation, HEK293 cells, thallium flux, duplicate; shares compounds with KCNK9 inh; FluxOR thallium flux fluorescence; inhibition, % at 10 µM; hit rate 43% among 4,900;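 active = thallium signal inhibited by more than 5 SD of the compound-free buffer control wells, on both duplicate plates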;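 note: 0% = assay buffer control wells without compound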
# Kir21 sel: mouse Kir2.1 channel inhibition, confirmation, selectivity assay for KCNK9 modulator project, cell-based, HEK293, thallium flux; inhibition, % at 10 µM; Kir2.1 cells, FluxOR thallium flux fluorescence; hit rate 4% among 4,900; AID 492993, 2010; shares compounds with KCNK9 inh;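 active = thallium signal drop more than 5 SD beyond the mean of the no-compound control wells, seen in both duplicate plates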;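 note: signal is fluorescence rise after thallium addition divided by baseline fluorescence; plate controls were assay buffer only for no effect and full block by chlorpromazine control for full effect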
# HEK293 Tl ctr: thallium flux in non-induced HEK293 cells, confirmation, counter-screen for KCNK9 inhibitor project, cell-based, second counter screen, non-induced KCNK9-HEK293 | shares compounds with KCNK9 inh | FluxOR thallium flux | inhibition, % at 10 µM | hit rate 40% among 4,900 | AID 492997, 2010;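 active = thallium signal drop beyond 5 SD of the untreated control mean, on both duplicate plates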;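 note: plate controls were buffer only IC0 wells for no effect and SID17386958 at its maximal inhibitory level for full effect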
# An asterisk follows results filed as active; i = inactive; / = not tested or not shown. The list is not random: actives were taken first. Their share in the collection is about 4.1%.
SMILES,KCNK3 block,KCNK9 inh,KCNQ1 block,hERG protect,KCNQ1 act,KCC2 mod,KCNK9 inh conf,Kir21 sel,HEK293 Tl ctr
Cc1cc(Cl)ccc1C(=O)C1CCCN(C(=O)c2ccoc2)C1 (stereo not drawn),i,i,i,-6,i,/,i,i,i
COc1ccc(C(=O)N(C)Cc2ccc(C)o2)cc1OC1CCN(C(C)C)CC1,i,i,i,-7,i,/,/,/,/
NC(=O)SCC(=O)Nc1cccc(Cl)c1,i,-10*,i,0,i,/,58%*,i,36%*
CCOC(=O)C1CCN(c2nc(-c3ccc(Br)cc3)nc3ccccc23)CC1,i,-8.8*,i,-12,i,0.5,i,i,22%*
Cc1ccc(S(=O)(=O)N2CCCC2CNC(=O)C(=O)Nc2ccc(F)cc2F)cc1 (stereo not drawn),i,i,i,-11,i,/,/,/,/
CCOC(=O)c1cnc(-c2ccccc2)[nH]c1=O,i,i,i,-3,i,-3.6,/,/,/
O=C(Nc1ccc(Br)cc1)c1cnc[nH]1,i,i,i,-5,i,/,/,/,/
Cc1c(N2C(=O)CSC2c2ccc(F)cc2)c(=O)n(-c2ccccc2)n1C (stereo not drawn),i,i,i,-10,i,0.02,/,/,/
Cc1cc(Cl)ccc1C(=O)C1CCCN(C(=O)c2cnsn2)C1 (stereo not drawn),i,i,i,-7,i,-0.11,i,i,i
CN(C)CC1(C)Cc2ccsc2C1O (stereo not drawn),i,/,/,/,/,/,/,/,/
COc1cc(OC)cc(C(=O)NC(C(=O)NNC(=O)CN(C)S(=O)(=O)c2ccc(C)cc2)C(C)C)c1 (stereo not drawn),i,/,/,/,/,/,/,/,/
Cc1cc(C(=O)OC(C)C(=O)Nc2nc(-c3ccccc3)cs2)c(C)o1 (stereo not drawn),i,i,i,-8,i,-2.2,i,i,i
CCC(=O)NC(=S)NNC(=O)c1ccc([N+](=O)[O-])cc1,i,i,i,-11,i,-0.023,/,/,/
Cc1cccn(Cc2c(Cl)cccc2Cl)c1=O,i,i,i,-7,i,/,/,/,/
CCOC(=O)C1=C(COC(=O)[C@@H](NC(=O)c2cccc(C)c2)C(C)C)NC(=O)NC1C (stereo partly drawn),i,/,/,/,/,/,/,/,/
COc1cc2ccccc2cc1C(=O)O,i,i,i,-4,i,/,/,/,/
O=C1CSC(=S)N1,i,i,i,-5,i,/,/,/,/
COc1ccc(Cc2nnc(SCC(=O)Nc3ncc(C)s3)o2)cc1,i,i,i,-5,i,/,/,/,/
CSc1ccccc1OCc1cc(C(=O)N(C)Cc2ccc(C)o2)no1,i,i,i,-10,i,/,i,i,i
S=c1[nH]nc(C2CCCCC2)n1/N=C/c1ccncc1,i,i,i,-11,i,1.1,/,/,/
O=C(Nc1ccc2c(c1)OCO2)c1ccc(Br)c(S(=O)(=O)N2CCCC2)c1,i,-8.7*,i,-6,i,-1.4,i,i,i
CCOc1ccc(C(C(=O)NC2CCCC2)N(Cc2ccccc2)C(=O)c2nsc(Cl)c2Cl)cc1 (stereo not drawn),i,-15*,i,-6,i,/,72%*,i,40%*
Cc1ccc(NC(=S)NCCSc2ccc(Cl)cc2)cc1,i,i,i,-3,i,1.9,/,/,/
O=C(NCc1ccncc1)Nc1cccc(Cl)c1,i,i,i,-4,i,/,/,/,/
COc1ccc(Cl)cc1S(=O)(=O)NC(C)C(=O)NCCN1CCOCC1 (stereo not drawn),i,/,/,/,/,/,/,/,/
SMILES,KCNK3 block,KCNK9 inh,KCNQ1 block,hERG protect,KCNQ1 act,KCC2 mod,KCNK9 inh conf,Kir21 sel,HEK293 Tl ctr
CSc1nnc(-c2ccccc2N=Cc2c(C)[nH]n(-c3ccc4ccccc4c3)c2=O)c(=O)[nH]1,i,i,i,-13,i,0.97,i,i,i
COc1ccc(-c2n[nH]c3c2CN(C(=O)c2ccccc2)CC3)cc1,i,i,i,-9,i,/,i,i,i
N#CCC(=O)N/N=C/c1cc(Br)ccc1OCc1cccc2ccccc12,i,-10*,i,-5,i,/,47%*,i,26%*
Cc1ccc(S(=O)(=O)NCc2ccccc2)cc1C(=O)NCC(C)(C)N1CCOCC1,i,i,i,-19,i,/,/,/,/
CCOC(=O)c1c(NC(=O)C2CCN(S(=O)(=O)c3cccs3)CC2)sc(C)c1C,i,i,i,-6,i,-0.48,i,i,i
CC(On1c(-c2ccccc2)nc2ccc(Cl)cc21)C(=O)O (stereo not drawn),i,i,i,-10,i,0.25,/,/,/
CC(=O)Nc1ccc(-c2csc(NC(=O)CN3C(=O)NC4(CCCC4)C3=O)n2)cc1,i,i,i,-14,i,/,/,/,/
S=C(Nc1cccnc1)NC1CC2CCC1C2 (stereo not drawn),i,i,i,-5,i,/,/,/,/
O=C(c1ccc(N2CCCC2)c([N+](=O)[O-])c1)N1CCc2ccccc2C1,i,i,i,-17,i,/,/,/,/
Cc1cc2nc(-c3ccc4c(c3)CCC4)ccn2n1,i,i,i,-17,i,-0.096,i,i,i

# High-throughput results deposited in PubChem BioAssay by several laboratories.
